Reference: ChEMBL document CHEMBL3853307, “Anti-inflammatory Effect of Methyl Gallate on Experimental Arthritis: Inhibition of Neutrophil Recruitment, Production of Inflammatory Mediators, and Activation of Macrophages” (J Nat Prod, 2016)
Activity calls are given as the source filed them. No cut-off for these calls is given here.

Legend:
Mus musculus [1] = test: Antiinflammatory activity in C57BL/6 mouse assessed as inhibition of zymosan-induced neutrophils recruitment in synovial cavity at 0.7 to 70 mg/kg, po administered 1 hr prior to zymosan challenge measured after 6 to 24 hrs by Grunwald-Giemsa-stained cytospin smear; type: functional, organism-based
In short: (§1)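 Male C57BL/6 mice, fasted overnight, dosed orally (vehicle saline/water, 200 μL) or i.p. 1 h before zymosan (500 μg in 25 μL saline, i.a., left knee). Knee swelling measured as change in transverse diameter from basal by digital caliper (mm). Synovial washes (PBS/EDTA) counted on a particle counter; differentials from May-Grünwald-Giemsa cytospins, cells ×10^5/cavity. Sampled at 6 and/or 24 h; seven mice/group.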

Mus musculus [2] = test: Antiinflammatory activity in C57BL/6 mouse assessed as inhibition of zymosan-induced paw edema at 10 to 50 mg/kg, po administered 1 hr prior to zymosan challenge measured after 4 hrs by plethysmography; type: functional, organism-based
In short: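 C57BL/6 mice dosed orally (1−50 mg/kg) before intraplantar zymosan (100 μg/paw in 50 μL saline); contralateral paw got saline. Volume measured by plethysmography at 4 h, edema taken as right minus left paw (μL).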

Mus musculus [3] = test: Antiinflammatory activity in zymosan-induced C57BL/6 mouse pleurisy model assessed as reduction in neutrophil influx in thoracic cavity at 10 to 50 mg/kg, po administered 1 hr prior to zymosan challenge measured after 4 hrs using Grunwald-Giemsa-stained cytospin smear by light microscopy; type: functional, organism-based
In short: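 Oral pretreatment 1 h before intrathoracic zymosan (100 μg/cavity in 100 μL saline). Cavities washed at 4 h with 1 mL PBS/10 mM EDTA. Total leukocytes counted on a particle counter, differentials from May-Grünwald-Giemsa cytospins (×10^6/cavity). Supernatant after 400g 10 min assayed for total protein by Bradford.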

Mus musculus [4] = test: Antiinflammatory activity in C57BL/6 mouse assessed as inhibition of zymosan-induced knee joint edema formation at 7 mg/kg, po administered 1 hr prior to zymosan challenge measured at 6 hrs relative to control; type: functional; settings: C57BL/6, Knee joint; in short: as §1
Mus musculus [5] = test: Antiinflammatory activity in C57BL/6 mouse assessed as inhibition of zymosan-induced total leukocyte accumulation in articular cavity at 7 mg/kg, po administered 1 hr prior to zymosan challenge measured at 6 hrs; type: functional, organism-based; in short: as §1
Mus musculus [6] = test: Antiinflammatory activity in C57BL/6 mouse assessed as inhibition of zymosan-induced total leukocyte accumulation in articular cavity at 7 mg/kg, po administered 1 hr prior to zymosan challenge measured at 24 hrs; type: functional, organism-based; in short: as §1
Mus musculus [7] = test: Antiinflammatory activity in C57BL/6 mouse assessed as inhibition of zymosan-induced synovial hyperplasia at 7 mg/kg, po administered 1 hr prior to zymosan challenge measured at 6 to 24 hrs by hematoxylin and eosin staining-based optical microscopy; type: functional, organism-based
In short: (§2)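 Mice dosed orally or i.p. 1 h before i.a. zymosan (500 μg/cavity) or saline. Whole knees taken at 6 and 24 h from six mice, fixed in 10% formalin 48 h, decalcified in 10% EDTA/PBS 1−2 weeks, paraffin-embedded. 5 μm sections H&E-stained and examined by light microscopy. Parameter scores summed into an arthritis index; means ± SEM, two experiments.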

Mus musculus [8] = test: Antiinflammatory activity in C57BL/6 mouse assessed as inhibition of zymosan-induced bleeding in synovial tissue at 7 mg/kg, po administered 1 hr prior to zymosan challenge measured at 6 to 24 hrs by hematoxylin and eosin staining-based optical microscopy; type: functional, organism-based; in short: as §2
Mus musculus [9] = test: Antiinflammatory activity in C57BL/6 mouse assessed as inhibition of zymosan-induced arthritis score at 7 mg/kg, po administered 1 hr prior to zymosan challenge measured at 6 to 24 hrs by hematoxylin and eosin staining-based optical microscopy; type: functional, organism-based; in short: as §2
Mus musculus [10] = test: Antiinflammatory activity in C57BL/6 mouse assessed as inhibition of zymosan-induced TNFalpha production in cell-free supernatant of knee joint synovial washes at 7 mg/kg, po administered 1 hr prior to zymosan challenge measured at 6 to 24 hrs by sandwich ELISA method; type: functional, organism-based
In short: (§3)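 Male C57BL/6 mice (18−22 g), fasted overnight, dosed orally (in filtered water, 200 μL) or i.p. 1 h before i.a. zymosan (500 μg in 25 μL saline) into left knee; contralateral knee got vehicle. Synovial cavity washed twice with 150 μL PBS/10 mM EDTA at 6 and 24 h; washes spun 400g 10 min, 4 °C. Cytokines measured by sandwich ELISA, LTB4/PGE2 by EIA (pg/mL); six mice/group, two experiments.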

Mus musculus [11] = test: Antiinflammatory activity in C57BL/6 mouse assessed as inhibition of zymosan-induced CXCL1/KC production in cell-free supernatant of knee joint synovial washes at 7 mg/kg, po administered 1 hr prior to zymosan challenge measured at 6 to 24 hrs by sandwich ELISA method; type: functional, organism-based; in short: as §3
Mus musculus [12] = test: Antiinflammatory activity in C57BL/6 mouse assessed as inhibition of zymosan-induced PGE2 production in cell-free supernatant of knee joint synovial washes at 7 mg/kg, po administered 1 hr prior to zymosan challenge measured at 6 to 24 hrs by immunosorbent assay; type: functional, organism-based; in short: as §3
Mus musculus [13] = test: Antiinflammatory activity in C57BL/6 mouse assessed as inhibition of zymosan-induced LTB4 production in cell-free supernatant of knee joint synovial washes at 7 mg/kg, po administered 1 hr prior to zymosan challenge measured at 6 to 24 hrs by immunosorbent assay; type: functional, organism-based; in short: as §3
[14] = Cytotoxicity against mouse J774A.1 cells assessed as cell viability at 0.01 to 100 uM after 20 hrs by Alamar Blue assay relative to control; type: toxicity, J774.A1; settings: read-out: Activity
In short: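 J774A.1 cells at 2.5 × 10^5 cells/well, 24 h pre-incubation at 37 °C, 5% CO2; fresh medium with or without Tween 20 (3%) or compound (0.01−100 μM), quadruplicate; 20 h incubation, then Alamar Blue added for 4 h; fluorescence read at ex 555/em 585 nm.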

J774.A1 [15] = test: Antiinflammatory activity in mouse J774A.1 cells assessed as inhibition of zymosan and IFNgamma-induced IL6 production in cell-free supernatant at 0.1 to 10 uM preincubated for 1 hr followed by zymosan and IFNgamma addition measured after 24 hrs by sandwich ELISA; type: functional, cell-based
In short: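 J774A.1 macrophages (1 × 10^5/well, RPMI/10% FBS) adhered 24 h, preincubated 1 h with compound (0.1−10 μM) or dexamethasone (1 μM), then stimulated with zymosan (10 μg per 10^5 cells) and/or IFN-γ (25 U/mL) for 24 h. Supernatant IL-6 by sandwich ELISA; nitrite by Griess reaction at 540 nm. Quadruplicate wells, two experiments.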

J774.A1 [16] = test: Antiinflammatory activity in mouse J774A.1 cells assessed as inhibition of zymosan and IFNgamma-induced COX2 expression at 1 to 10 uM preincubated for 1 hr followed by zymosan and IFNgamma addition measured after 24 hrs by Western blot analysis; type: functional, cell-based
In short: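 J774A.1 cells in six-well plates pretreated 1 h (0.1−10 μM) before zymosan (10 μg per 10^5 cells) and/or IFN-γ (25 U/mL) for 24 h. Lysates (Tris/NaCl/MgCl2/0.5% NP40 with protease inhibitors); 30 μg protein run on 7.5% SDS-PAGE, transferred to PVDF, probed for COX-2, iNOS and α-tubulin.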

SMILES: COC(=O)c1cc(O)c(O)c(O)c1 [GALLIC ACID METHYL ESTER]
- inhibition (Mus musculus [1]): Active
- inhibition (Mus musculus [2]): Active
- Activity (Mus musculus [3]): Active
- inhibition in vivo at 7 mg/kg (Mus musculus [4]): 24%
- inhibition (Mus musculus [5]): Active
- inhibition (Mus musculus [6]): Active
- inhibition (Mus musculus [7]): Active
- inhibition (Mus musculus [8]): Active
- inhibition (Mus musculus [9]): Active
- inhibition (Mus musculus [10]): Active
- inhibition (Mus musculus [11]): Active
- inhibition (Mus musculus [12]): Active
- inhibition (Mus musculus [13]): Active
- viability at 20 h, up to 100 µM [14]: ≥ 95%
- inhibition (J774.A1 [15]): Active
- inhibition (J774.A1 [16]): Active
